Only some compounds are listed: those with a hit (about 5.8% of all), similar ones and a draw of the others.
IDH1 mut inh: blocks human IDH1 R132H reductase activity; 70,000 tested, 0.18% active; O75874; diaphorase/resazurin fluorescence, 60 min; inhibition, % at 10 µM; in the data active = inhibition above about 34%; inconclusive = no clear call, values can overlap the other calls; inactive = below about 11%;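 also: 0% = DMSO and 100% = no enzyme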
T cruzi growth-1: blocks T. cruzi growth in NIH3T3 culture; T. cruzi beta-gal in NIH3T3, GalScreen luminescence, 90 h; inhibition, % at 8.34 µM; 77,000 tested, 5.9% active; AID 624255;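 active = mean inhibition above about 93%, with at least 55% of replicates each passing it, limit read from the data, passing the limit was not always enough; inconclusive = only one of those two conditions holds; inactive = neither condition holds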
Pf Dd2 growth: P. falciparum Dd2 growth inhibition; SYBR Green, 72 h; hits give low values; activity change, % at 10 µM; 94,000 tested, 2.3% active; in the data active = activity change below about -80%; inconclusive = no clear call, values can overlap the other calls
KDM4C inh: blocks human GASC-1 (KDM4C) demethylase activity; 96,000 tested, 0.15% active; GST-KDM4C 2-372, H3K9me3 peptide, LANCE TR-FRET; AID 720574; inhibition, % at 12.5 µM;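 active = mean replicate inhibition above about 25%, with at least 55% of replicates also reaching it, limit read from the data, passing the limit was not always enough; inconclusive = only one of those two conditions met; inactive = neither condition met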
Target sequence (Q9H3R0 2-372 limits assumed): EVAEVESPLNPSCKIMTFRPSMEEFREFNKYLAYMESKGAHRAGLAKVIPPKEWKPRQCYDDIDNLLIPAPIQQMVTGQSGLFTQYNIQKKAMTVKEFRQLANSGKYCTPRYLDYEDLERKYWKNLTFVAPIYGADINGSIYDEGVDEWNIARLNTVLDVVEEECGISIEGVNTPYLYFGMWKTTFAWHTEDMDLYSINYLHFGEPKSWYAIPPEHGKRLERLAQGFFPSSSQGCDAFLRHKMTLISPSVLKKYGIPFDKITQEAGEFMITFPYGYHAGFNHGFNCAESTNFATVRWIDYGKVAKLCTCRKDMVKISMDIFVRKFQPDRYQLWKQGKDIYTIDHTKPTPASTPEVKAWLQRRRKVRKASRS
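Material: GST-tagged GASC-1 (JMJD2C) catalytic fragment, aa 2-372 / Quantity: enzyme final amount 10 nM / Medium: HEPES buffer, pH 7.5, plus ascorbate / Doses: one test concentration per compound / Incubation: 30 min reaction, 60 min detection, RT / Measured by: LANCE TR-FRET / Read-out: inhibition from TR-FRET ratio decrease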
T cruzi growth-2: blocks T. cruzi growth in NIH3T3 host cells | T. cruzi beta-gal in NIH3T3, GalScreen luminescence, 90 h | inhibition, % at 8.35 µM | 5,600 tested, 72% active | shares compounds with T cruzi growth-1;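 active = mean replicate inhibition above about 95% and at least 55% of replicates individually reaching it, limit read from the data; inconclusive = only one of the two criteria is met; inactive = neither criterion is met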
T cruzi growth-3: inhibitors of T. cruzi proliferation; shares compounds with T cruzi growth-1; T. cruzi beta-gal in NIH3T3, GalScreen luminescence, 90 h; inhibition, % at 2.09 µM; 5,600 tested, 21% active; AID 651740;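 active = mean inhibition above about 95%, with at least 55% of replicates also reaching it, limit read from the data; inconclusive = meets just one of the two conditions; inactive = meets neither condition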;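 also: plate controls were neutral control median for no effect and positive control median for full effect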
3T3 cytotox: cytotoxicity in mouse NIH/3T3 fibroblasts. shares compounds with T cruzi growth-1. NIH/3T3 viability, CellTiter-Glo ATP luminescence, 90 h. cytotoxicity (signal decrease), % at 8.35 µM. 5,600 tested, 14% active;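 active = mean signal decrease across replicates above about 35% based on untreated-well scatter, with enough replicates individually passing, limit read from the data; inconclusive = no rule stated though some were filed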;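 also: 0% = median of neutral control wells and 100% = median of positive control wells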
NIH3T3 tox 2: NIH/3T3 (mouse) viability loss | NIH/3T3 viability, CellTiter-Glo ATP luminescence, 90 h | inhibition, % at 24.9 µM | shares compounds with T cruzi growth-1 | 5,600 tested, 56% active;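 active = mean loss of cell viability signal at or above a set limit, and enough replicates individually reaching it; inconclusive = meets only the mean limit or only the replicate share; inactive = meets neither condition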;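 also: 0% = median of neutral control wells and 100% = median of positive control wells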
An asterisk follows results filed as active; ? = inconclusive; · = no result given; ! = not active in a repeat.

SMILES	IDH1 mut inh	T cruzi growth-1	Pf Dd2 growth	KDM4C inh	T cruzi growth-2	T cruzi growth-3	3T3 cytotox	NIH3T3 tox 2
C[C@@H]1CCCCO[C@H](CN(C)C(=O)Nc2ccc(C(F)(F)F)cc2)[C@@H](C)CN([C@@H](C)CO)C(=O)c2cc(NC(=O)NC3CCCCC3)ccc2O1	·	121.2*	-89.5*	-2.2	105.0*	115.3*	-1.1	18.1
COc1cccc(C#Cc2ccc3c(c2)O[C@H](CN(C)C(C)=O)[C@@H](C)CN([C@H](C)CO)S3(=O)=O)c1	0.1	?	-70.7	-0.7	105.4*	37.8	10.1	35.3*
COc1ccc(NC(=O)Nc2ccc3c(c2)C(=O)N([C@H](C)CO)C[C@@H](C)[C@H](CN(C)S(=O)(=O)c2cccs2)OCCCC[C@@H](C)O3)cc1	·	108.3*	-77.7	-2.2	108.4*	22.2	1.0	-1.8
C[C@@H]1CN([C@H](C)CO)C(=O)c2cc(C#CCN(C)C)cnc2O[C@H]1CN(C)Cc1ccc(-c2ccccc2)cc1	·	108.7*	·	-0.1	110.8*	116.2*	?	104.5*
Cc1ccc(S(=O)(=O)N[C@@H]2C=C[C@@H](CC(=O)N3CCc4ccccc4C3)O[C@@H]2CO)cc1	0.2	14.0	4.3	0.0	·	·	·	·
Cc1noc(C)c1S(=O)(=O)N(C)C[C@@H]1OCCCC[C@H](C)Oc2ccc(NS(=O)(=O)c3ccc(F)cc3)cc2C(=O)N([C@H](C)CO)C[C@@H]1C	4.8	108.3*	-37.7	-0.3	99.6*	32.1	-3.4	24.8
COc1ccccc1S(=O)(=O)N(C)C[C@H]1Oc2cc(C#CCC3CCCC3)ccc2S(=O)(=O)N([C@H](C)CO)C[C@@H]1C	-2.7	·	-2.9	-0.5	·	·	·	·
COc1ccc(-c2ccc([C@H]3[C@@H](C#N)N(C(=O)c4cccc(F)c4)[C@H]3CO)cc2)cc1	·	93.5	-15.9	-1.9	·	·	·	·
C[C@@H]1CCCCO[C@@H](CN(C)Cc2ccc(Cl)c(Cl)c2)[C@@H](C)CN([C@H](C)CO)C(=O)c2cc(NC(=O)CCC(F)(F)F)ccc2O1	·	?	-20.3	·	107.9*	82.1	-5.0	-18.1
C[C@@H]1CCCCO[C@@H](CN(C)C(=O)C2CCCCC2)[C@@H](C)CN([C@@H](C)CO)C(=O)c2cc(NC(=O)Nc3ccc(C(F)(F)F)cc3)ccc2O1	·	120.2*	?	-0.2	95.9*	116.9*	38.1*	64.1*
C[C@H]1CN([C@@H](C)CO)S(=O)(=O)c2ccc(C3=CCCCC3)cc2O[C@H]1CN(C)Cc1ccccc1	-0.5	120.1*	-53.3	0.0	91.1	92.8	68.5*	105.4*
COc1ccc(NC(=O)Nc2ccc3c(c2)[C@@H]2C[C@H](CC(=O)NCCc4ccccc4)O[C@@H](CO)[C@@H]2O3)cc1	1.3	176.1*	-16.7	-1.9	104.7*	?	7.1	10.6
Cc1noc(C)c1NC(=O)Nc1ccc2c(c1)CC(=O)N([C@@H](C)CO)C[C@H](C)[C@H](CN(C)S(=O)(=O)c1ccccc1)O2	0.5	49.5	18.6	-1.6	·	·	·	·
C[C@@H]1CCCCO[C@@H](CN(C)C(=O)Nc2ccc3c(c2)OCO3)[C@H](C)CN([C@@H](C)CO)C(=O)c2cc(NS(=O)(=O)c3ccccc3)ccc2O1	·	50.0	-1.2	0.6	·	·	·	·
CC(C)NC(=O)N[C@@H]1CC[C@H](CC(=O)NCc2ccc(Oc3ccccc3)cc2)O[C@@H]1CO	-0.2	-52.7	-11.6	-0.4	·	·	·	·
Cc1ccc(S(=O)(=O)NC2c3cccc4cccc(c34)C2Sc2nnc(N)s2)cc1 (stereo unspecified)	0.4	·	·	·	·	·	·	·
CN(C)C(=O)c1cccc(-c2ccc([C@@H]3[C@@H](C#N)N(C(=O)C4CCC4)[C@@H]3CO)cc2)c1	·	89.1	30.8	-3.0	·	·	·	·
Cc1ccc(-c2ccc3c(c2)O[C@H](CN(C)C(=O)C2CCC2)[C@@H](C)CN([C@H](C)CO)S3(=O)=O)cc1	·	56.6	-44.0	-0.9	·	·	·	·
CN(C)C(=O)c1cccc(-c2ccc([C@@H]3[C@@H](CO)N(C(=O)C4CCC4)[C@H]3C#N)cc2)c1	·	100.8*	-5.0	-2.2	-25.1	3.9	-15.4	0.6
CC(C)C#Cc1ccc([C@H]2[C@H](C#N)N(C(=O)C3CCC3)[C@H]2CO)cc1	·	96.5*	-19.6	-3.4	107.9*	30.7	0.2	5.9
C/C=C/c1ccc([C@@H]2[C@@H](CO)N3CCCCN(S(=O)(=O)c4ccc(F)cc4)C[C@H]23)cc1	·	85.9	-11.1	-2.8	·	·	·	·
O=C(C[C@@H]1CC[C@H]2[C@@H](COC[C@H](O)CN2Cc2ccc(Oc3ccccc3)cc2)O1)Nc1nccs1	·	192.7*	-66.6	-2.0	104.1*	36.4	-13.0	?
C[C@@H]1CN([C@H](C)CO)C(=O)c2cc(NC(=O)Nc3ccc(C(F)(F)F)cc3)ccc2O[C@@H](C)CCCCO[C@@H]1CN(C)C(=O)C1CCCCC1	·	120.9*	-84.4*	-0.1	91.8	115.6*	-12.4	23.5
C[C@@H]1CN([C@@H](C)CO)C(=O)c2cc(NS(=O)(=O)c3ccc(Cl)cc3)ccc2O[C@@H](C)CCCCO[C@H]1CN(C)S(=O)(=O)c1ccc(Cl)cc1	0.4	110.6*	-31.3	-0.6	108.1*	78.7	22.3	-2.2
COc1cccc(S(=O)(=O)N(C)C[C@@H]2OCc3cn(nn3)CCCC(=O)N([C@@H](C)CO)C[C@H]2C)c1	-1.3	?	5.4	-0.1	93.5	3.6	7.4	14.9
C[C@@H]1CN([C@H](C)CO)C(=O)c2cc(/C=C/c3ccccc3)cnc2O[C@H]1CN(C)Cc1ccccc1	-0.3	114.3*	-37.5	0.7	113.5*	98.3*	12.5	105.3*
CCc1cnc(N2[C@H](C#N)[C@@H](c3ccc(C#CC(C)C)cc3)[C@H]2CO)s1	·	82.6	-23.2	-0.6	·	·	·	·
C[C@H]1CCCCO[C@H](CN(C)S(=O)(=O)c2cccs2)[C@@H](C)CN([C@@H](C)CO)C(=O)c2cc(NC(=O)Nc3ccc(C(F)(F)F)cc3)ccc2O1	·	99.4*	-71.1	-3.1	104.7*	109.1*	-21.5	-2.0
Cc1noc(C)c1NC(=O)N(C)C[C@@H]1Oc2c(NC(=O)CCCCCC(=O)Nc3ccccc3N)cccc2C(=O)N([C@@H](C)CO)C[C@@H]1C	0.4	·	30.5	0.5	·	·	·	·
C[C@@H]1CN([C@@H](C)CO)S(=O)(=O)c2ccc(-c3ccncc3)cc2O[C@@H]1CN(C)C(=O)CC1CC1	7.1	84.6	3.0	2.1	·	·	·	·

Assay outcomes: PubChem BioAssay, Broad Institute
